Laboratory results reported in paper PMC2858377 (Nature structural & molecular biology, 2009).
Entries after “also recorded” stand apart in the source; their conditions may differ. Values belong to the molecule of their own block, whether it stands above or below them.

Tests used:
[1] = target: T1, 14-3-3ζ (Homo sapiens, UniProt P63104); assay: Isothermal titration calorimetry of KH1-derived peptides with 14-3-3ζ; assay type: binding; details: ITC, 200 μM 14-3-3ζ, 2 mM peptide, 30°C
T1 sequence (P63104 1-245): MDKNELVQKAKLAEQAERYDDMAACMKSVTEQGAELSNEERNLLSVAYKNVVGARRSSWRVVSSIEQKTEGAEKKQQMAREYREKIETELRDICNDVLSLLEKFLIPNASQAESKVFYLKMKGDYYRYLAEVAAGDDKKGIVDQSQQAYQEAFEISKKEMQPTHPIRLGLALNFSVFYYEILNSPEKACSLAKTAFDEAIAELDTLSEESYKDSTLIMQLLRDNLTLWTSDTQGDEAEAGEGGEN
How it was run: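 14-3-3ζ was dialysed into 10 mM Tris pH 7.4, 50 mM NaCl, 1 mM TCEP. It was titrated with phosphorylated or unphosphorylated KH1-derived peptide dissolved in the dialysis buffer, in a VP-ITC microcalorimeter. Concentrations given are 200 μM protein and 2 mM peptide; all runs were at 30 °C.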

[2] = tested on: nuclear/cytoplasmic distribution of KSRP in HIRc-B cells; assay: KSRP sub-cellular localization, HIRc-B cells; assay type: cell-based; details: insulin 10^−6 M, 1h; nuclear and cytoplasmic extracts
[3] = tested on: cellular distribution of AUF1 and hnRNPA1 in HIRc-B cells; assay: AUF1 and hnRNPA1 cellular distribution, HIRc-B cells; assay type: cell-based; details: insulin 10^−6 M, 1h
[4] = target: T1, 14-3-3ζ; assay: SOFAST 15N-1H HMQC NMR titration of 14-3-3 into 15N-labelled KH1 / phospho-KH1; assay type: binding; details: 15 μM KH1 or phospho-KH1, KH:14-3-3 1:2 ratio
How it was run: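 15N-labelled KH1 or AKT1-phosphorylated KH1 in 10 mM Tris-HCl pH 7.4, 50 mM NaCl, 1 mM TCEP was mixed with 14-3-3ζ at a 1:2 ratio. SOFAST 15N-HMQC spectra were superimposed on free-domain spectra to track resonance broadening. For competition, the phosphorylated KH1 peptide was added to the phospho-KH1–14-3-3 complex at a 1:2:10 ratio.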

[5] = tested on: AU-rich RNA targets; assay: KH domain–RNA binding by 15N-HSQC NMR titration
How it was run: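 Chemically synthesised RNA hexamers, used without further purification, were titrated into the 15N-labelled KH domain sample. 15N-HSQC spectra were acquired across the titration, with the protein in Tris-HCl pH 7.4/NaCl/TCEP buffer at 27°C.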

[6] = tested on: AKT1; assay: In vitro phosphorylation by AKT kinase; assay type: biochemical; details: 100 μM KH1, 1 μg recombinant active AKT1, 37°C, 48 hours
[7] = Folding state by NMR; assay type: physicochemical; details: for folding state (in words): SOFAST 15N-1H HMQC, 10 mM Tris-HCl pH 7.4, 50 mM NaCl, 1 mM TCEP
How it was run: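 KH1 (residues 130–218) was phosphorylated with active AKT1 and separated from unphosphorylated protein by gel filtration, with identity confirmed by mass spectrometry. Samples were exchanged into 10 mM Tris-HCl pH 7.4, 50 mM NaCl, 1 mM TCEP and examined by 15N-HSQC / SOFAST HMQC. Phospho-KH1 was then dephosphorylated with 100 U λ phosphatase (60 min, 37 °C), re-purified and re-examined. Heat-inactivated AKT1 and S193A mutant served as controls.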

[8] = CD spectroscopy / thermal unfolding; assay type: physicochemical
[9] = tested on: KSRP KH2; assay: KH1–KH2 inter-domain interaction by 15N-HSQC NMR; assay type: binding, human; details: 15N-HSQC of KH1_143–218, KH2_233-305 and KH12_143–305

binding to 14-3-3ζ (in words) [1]: no binding is observed
Molecule: non phosphorylated peptide: KH1-derived non-phosphorylated peptide used in ITC (YGLPERSVSLTGAPES)

Molecule: insulin: insulin treatment induces AKT activation in HIRc-B cells
KSRP localization [2]: AKT activation promotes nuclear localization of KSRP
effect on AUF1 and hnRNPA1 distribution [3]: did not affect the cellular distribution of the ribo-nucleoproteins AUF1 and hnRNPA1

interaction with 14-3-3 (change in spectrum) ([4]; listed as Non-phosphorylated KH1): not recognized by 14-3-3
Kd ([5]; read-out: Kd for AU-rich RNA, 5′-UAUUUA-3′ and 5′-UAUUAU-3′ RNAs, 25 μM 15N-labeled KH domain, 10 mM Tris-HCl pH 7.4, 100 mM NaCl, 1 mM TCEP, 27°C, too low to be accurately measured): > 1000 µM
phosphorylation efficiency [6]: ~ 90%
B1: KH1: first KH domain of human KSRP (Ile130–Gly218) (protein)
chain: ISSQLGPIHPPPRTSMTEEYRVPDGMVGLIIGRGGEQINKIQQDSGCKVQISPDSGGLPERSVSLTGAPESVQKAKMMLDDIVSRGRGG
modifications: 15N-labelled
interaction with 14-3-3 (change in spectrum) [4]: the two proteins are not interacting; also recorded: No appreciable change is observed in the spectrum of the domain
affinity for AU-rich sequences (in words) ([5]; compared with the other KH domains): affinity substantially lower than that of the other KH domains
folding state (in words) [7]: folded
fraction of unfolded protein ([8]; 37°C): ~ 16%
interaction of KH1 with KH2 (in words) [9]: KH1 and KH2 do not interact in a stable and specific way

B2: phospho-KH1: KSRP KH1 phosphorylated by AKT kinase at Ser193 (protein)
chain: ISSQLGPIHPPPRTSMTEEYRVPDGMVGLIIGRGGEQINKIQQDSGCKVQISPDSGGLPERSVSLTGAPESVQKAKMMLDDIVSRGRGG
modifications: phosphoserine at 193; 15N-labelled
interaction with 14-3-3 (change in spectrum) [4]: Selected resonances broaden substantially; also recorded: interacts with the protein
interaction with 14-3-3 (change in spectrum) ([4]; listed as phosphorylated KH1): strong selective decrease in the intensity of the NMR signal of a small number of resonances
folding state (in words) [7]: unfolded
folding state (in words) ([7]; listed as phosphorylated protein): essentially unfolded
folding after de-phosphorylation (in words) ([7]; SOFAST HMQC after λ protein phosphatase, 100 Units, 60 minutes, 37 °C): removal of the phosphate group leads to complete refolding of the protein
effect of temperature on CD spectrum ([8]; CD at 20, 40, 60, 80 and 95 °C): The spectrum of the protein does not change with temperature; also recorded: The spectra do not change substantially at increasing temperatures
apparent percentage of unfolded peptidic chain ([8]; CD, 20 °C, range expected for fully unfolded proteins 69.8-89.9 %): 79.9%
